Measured values gathered from unrelated publications.
Target: Glycogen synthase kinase-3 beta (GSK3B, Homo sapiens, UniProt P49841)
Action: inhibitor

Structure (SMILES)	test	test system	conditions	inhibition [%]
NS(=O)(=O)Cc1noc2ccccc12	enzyme activity, ADP detection		100 µM	21.9
CSc1nc(C)c(-c2ccnc(Nc3ccc(N4CCOCC4)cc3)c2)[nH]1	enzyme activity		10 µM	5.7
CN1CC(Oc2cnc(C#N)cc2-c2ccn3nc(NC(=O)C4CC4)cc3c2)C1	enzyme activity		1 µM	-8
O=C(CSc1nc2nccnc2c(=O)n1CCc1ccccc1)Nc1nccs1	enzyme activity		10 µM	-5
CNc1cc(Oc2cc(C(=O)Nc3cc(N4CCN(C)CC4)cc(C(F)(F)F)c3)ccc2C)ncn1	target engagement in cells, chemoproteomics	Huh-7	1 µM	-17.6
COc1ccc2c(c1)O[C@H]1c3ccc(OC)cc3OC[C@@H]21	enzyme activity, ADP detection		100 µM	32.9
CCCCNc1ncc2c(-c3ccc(F)cc3)nn(C[C@H]3CC[C@H](N)CC3)c2n1	target engagement in cells, chemoproteomics		20 mM	4.2
Cc1nc(-c2ccc(OCC(C)C)c(C#N)c2)sc1C(=O)O	enzyme activity, ADP detection		100 µM	66.9
CCCS(=O)(=O)Nc1ccc(F)c(C(=O)c2c[nH]c3ncc(-c4ccc(Cl)cc4)cc23)c1F	enzyme activity		1 µM	< 20
CCN(CC)CCNC(=O)c1c(C)[nH]c(/C=C2\C(=O)Nc3ccc(F)cc32)c1C	enzyme activity		10 µM	3
CC(C)NCC(O)c1ccc(NS(C)(=O)=O)cc1 (centres unmarked)	enzyme activity, ADP detection		100 µM	8.4
CN(C)C1CCN(CC#Cc2nn(C3CCCC3)c3nc(NCc4ccccc4)ncc23)C1 (centres unmarked)	enzyme activity, FRET		1 µM	-1
c1ccc(CNc2nc(N3CCOc4ccccc43)nc3c2CCCC3)cc1	target engagement in cells, chemoproteomics		20 mM	-3.9
COc1cc2ncnc(Nc3ccc(Oc4ccccc4)cc3C)c2cc1OC	enzyme activity		1 µM	-2
